Activity calls are given as the source filed them. The calls are words filed in the database; no cut-off is given here.
What was measured:
[1] = Growth inhibition of human U373 cells after 72 hrs by MTT assay; assay type: functional, cell-based, U-373MG ATCC; conditions: U373 MG
Method in brief: (§1)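 Glioma lines were grown in RPMI with 10% heat-inactivated FCS, 4 mM glutamine, gentamicin and penicillin-streptomycin. Cells were plated for 24 h at 10,000–40,000 cells/mL, then exposed to compound for 72 h. MTT reduction to formazan was read at 570 nm (reference 630 nm). Six replicates were run.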

T98G [2] = experiment: Growth inhibition of human T98G cells after 72 hrs by MTT assay; assay type: functional, cell-based; method in brief: as §1
[3] = Growth inhibition of human Hs683 cells after 72 hrs by MTT assay; assay type: functional, cell-based; conditions: Hs 683, 72 h; method in brief: as §1
T98G [4] = experiment: Selectivity index, ratio of IC50 for mouse astrocytes to IC50 for human T98G cells
Hs 683 = experiment: Selectivity index, ratio of IC50 for mouse astrocytes to IC50 for human Hs683 cells
B16-F10 = experiment: Growth inhibition of mouse B16F10 cells after 72 hrs by MTT assay; assay type: functional, cell-based; conditions: B16-F10, 72 h
[5] = Cell cycle arrest in human U373 cells assessed as accumulation at G0/G1 phase at 3 to 10 uM after 24 hrs by propidium iodide staining-based flow cytometric analysis; assay type: functional; conditions: U-373MG ATCC
U-373MG ATCC [6] = experiment: Induction of apoptosis in human U373 cells assessed as increase in subG1 cell population at 3 to 10 uM after 24 hrs by flow cytometric analysis; assay type: functional, cell-based
[7] = Selectivity index, ratio of IC50 for mouse astrocytes to IC50 for human U373 cells; parameters: species or system U-373MG ATCC
[8] = Growth inhibition of human U373 cells assessed as global growth ratio after 72 hrs by quantitative videomicroscopic analysis relative to untreated control; assay type: functional, U-373MG ATCC; conditions: U373 MG
Method in brief: (§2)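 U373 cells were cultured in 25 cm² flasks and filmed by computer-assisted phase-contrast time-lapse for 72 h, one image every 4 min. Growth level was the cell count in the last frame divided by the first. Global growth ratio was treated growth level over control growth level. Compounds were tested at 20 µM.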

U-373MG ATCC [9] = experiment: Induction of apoptosis in human U373 cells assessed as increase in subG1 cell population at 10 to 30 uM after 24 hrs by flow cytometric analysis; assay type: functional, cell-based
[10] = Cytostatic activity against human U373 cells assessed as global growth ratio by measuring number of cells counted in the last and the first frame of study at 20 uM by quantitative videomicroscopic analysis; assay type: functional, U-373MG ATCC; method in brief: as §2
[11] = Cell cycle arrest in human U373 cells assessed as accumulation at G0/G1 phase at 10 to 30 uM after 24 hrs by propidium iodide staining-based flow cytometric analysis; assay type: functional; conditions: U-373MG ATCC

| SMILES | IC50 [1] [µM] | IC50 (T98G [2]) [µM] | IC50 [3] [µM] | Ratio IC50 (T98G [4]) | Ratio IC50 (Hs 683) | IC50 (B16-F10) [µM] | Activity [5] | Activity (U-373MG ATCC [6]) | Ratio IC50 [7] | IC80 [8] [µM] | Activity (U-373MG ATCC [9]) | Ratio [10] | Activity [11] |
| --- | --- | --- | --- | --- | --- | --- | --- | --- | --- | --- | --- | --- | --- |
| CC1(C)CC(NC(=O)NCc2ccccc2)c2cc(Br)ccc2O1 (stereo not drawn) | 27 | 38 | 38 |  |  |  |  |  |  |  |  |  |  |
| CC1(C)CC(NC(=S)Nc2ccc(Cl)cc2)c2cc(Br)ccc2O1 (stereo not drawn) | 7 | 22 | 9 | 2 | 2 | 7 | Active | inactive | 2 |  |  |  |  |
| CC1(C)CC(NC(=O)NS(=O)(=O)c2ccccc2)c2cc(Cl)ccc2O1 (stereo not drawn) | 96 | > 100 | > 100 |  |  |  |  |  |  |  |  |  |  |
| CC1(C)CC(NC(=S)Nc2ccc(C#N)cc2)c2cc(Br)ccc2O1 (stereo not drawn) | 22 | 24 | 15 | 2 | 2 |  |  |  | 2 |  |  |  |  |
| CCNC(=S)NC1CC(C)(C)Oc2ccc(Cl)cc21 (stereo not drawn) | 96 | > 100 | 72 |  |  |  |  |  |  |  |  |  |  |
| COc1cccc(NC(=S)NC2CC(C)(C)Oc3ccc(Br)cc32)c1 (stereo not drawn) | 66 | 87 | 81 |  |  |  |  |  |  |  |  |  |  |
| CC1(C)CC(NC(=S)Nc2cccc(Cl)c2)c2cc(Br)ccc2O1 (stereo not drawn) | 8 | 9 | 8 | <2 | <2 | 7 |  |  | <2 |  |  |  |  |
| CC(C)NC(=S)NC1CC(C)(C)Oc2ccc(Cl)cc21 (stereo not drawn) | 57 | 91 | 34 |  |  |  |  |  |  |  |  |  |  |
| CCNC(=O)NC1CC(C)(C)Oc2ccc(Cl)cc21 (stereo not drawn) | > 100 |  |  |  |  |  |  |  |  |  |  |  |  |
| CC1(C)CC(NC(=O)Nc2ccccc2Cl)c2cc(Cl)ccc2O1 (stereo not drawn) | 17 | 20 | 25 | >10 | >10 | 20 |  |  | >10 | 20 | inactive | 0.2 | Active |
| CC1(C)CC(NC(=S)Nc2ccc([N+](=O)[O-])cc2)c2cc(Br)ccc2O1 (stereo not drawn) | 9 | 5 | 3 | <2 | <2 | 3 |  |  | <2 |  |  |  |  |
| Cn1nnc2c(C(N)=O)ncn2c1=O [TEMOZOLOMIDE] | 220 | 879 | 956 |  |  | 258 |  |  |  |  |  |  |  |
| CC1(C)CC(NC(=S)NCc2ccccc2)c2cc(Br)ccc2O1 (stereo not drawn) | 29 | 54 | 34 |  |  |  |  |  |  |  |  |  |  |
| COc1ccc(Cl)cc1C(=O)NCCc1ccc(S(=O)(=O)NC(=O)NC2CCCCC2)cc1 [GLYBURIDE] | > 100 |  |  |  |  |  |  |  |  |  |  |  | inactive |
| CC1(C)CC(NC(=O)Nc2ccc(Cl)cc2)c2cc(Br)ccc2O1 (stereo not drawn) | 25 | 27 | 24 | 5 | 5 | 9 |  |  | 5 |  |  |  |  |
| CC1(C)CC(NC(=O)Nc2ccc(Cl)cc2)c2cc(F)ccc2O1 (stereo not drawn) | 24 | 30 | 25 |  |  |  |  |  |  |  |  |  |  |
| CC1(C)CC(NC(=S)Nc2cccc([N+](=O)[O-])c2)c2cc(Br)ccc2O1 (stereo not drawn) | 4 | 4 | 3 | 2 | 2 | 5 |  |  | 2 |  |  |  |  |
| CC1(C)CC(NC(=O)Nc2cccc(Cl)c2)c2cc(Br)ccc2O1 (stereo not drawn) | 69 | 67 | 61 |  |  |  |  |  |  |  |  |  |  |
| CC1(C)CC(NC(=O)Nc2ccccc2Cl)c2cc(F)ccc2O1 (stereo not drawn) | 40 | 27 | 29 |  |  |  |  |  |  |  |  |  |  |
| O=[N+]([O-])c1ccc(NC(=S)NCc2cccc(Cl)c2)cc1 | 27 | 20 | 27 |  |  |  |  |  |  |  |  |  |  |
| CC1(C)CC(NC(=O)Nc2ccccc2)c2cc(Cl)ccc2O1 (stereo not drawn) | 68 | 34 | 33 |  |  |  |  |  |  |  |  |  |  |
| CC1(C)CC(NC(=S)Nc2cccc([N+](=O)[O-])c2)c2cc(F)ccc2O1 (stereo not drawn) | 6 | 9 | 6 | 2 | 2 | 6 |  |  | 2 |  |  |  |  |
| CC1(C)CC(NC(=S)Nc2ccc([N+](=O)[O-])cc2)c2cc(Cl)ccc2O1 (stereo not drawn) | 3 | 4 | 2 | 2 | 2 | 3 | Active | inactive | 2 |  |  |  |  |
| CC1(C)CC(NC(=S)Nc2ccccc2)c2cc(Cl)ccc2O1 (stereo not drawn) | 46 | 37 | 32 |  |  |  |  |  |  |  |  |  |  |

Source: ChEMBL document CHEMBL2040777, “N-Aryl-N'-(chroman-4-yl)ureas and thioureas display in vitro anticancer activity and selectivity on apoptosis-resistant glioblastoma cells: screening, synthesis of simplified derivatives, and structure-activity relationship analysis” (Eur J Med Chem, 2012)
